The source of these data is ChEMBL document CHEMBL1138217, “Rapid discovery and structure-activity profiling of novel inhibitors of human immunodeficiency virus type 1 protease enabled by the copper(I)-catalyzed synthesis of 1,2,3-triazoles and their further functionalization” (J Med Chem, 2006).

As usually defined, the inhibition is the drop in the measured response relative to a control, in per cent. Lower therefore signals a response near the control.

Structures are written as SMILES.

The target of the test is Human immunodeficiency virus type 1 protease (Human immunodeficiency virus 1) (UniProt Q72874). As to the kind of experiment: Inhibition of HIV1 protease at 5 uM. In short, it runs like this: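 Crude click-reaction DMSO mixtures (azide-alkyne, CuSO4 with copper turning, 1:1 tBuOH/H2O, 50 °C, 5 days) diluted to 5 µM in 0.1 M MES, 0.2 M NaCl, pH 5.25, 5% glycerol; HIV-1 protease 20 µg/mL plus fluorogenic substrate 50 µM added; fluorescence read directly in microplate; percent inhibition; TL-3 100 nM positive control.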
In turn, `O=C(N[C@@H](Cc1ccccc1)[C@H](Cc1ccccc1)n1cc(CN2CCN(c3ccc(F)cc3)CC2)nn1)OC1CCCC1` displayed an inhibition of 64%.
Under `O=C(N[C@@H](Cc1ccccc1)[C@H](Cc1ccccc1)n1cc(CN2CCN(c3ccccc3Cl)CC2)nn1)OC1CCCC1` stands 76%; under `Cc1ccc(Cl)cc1N1CCN(Cc2cn([C@@H](Cc3ccccc3)[C@H](Cc3ccccc3)NC(=O)C3CCCCC3)nn2)CC1`, 17%.
Under `O=C(N[C@@H](Cc1ccccc1)[C@H](Cc1ccccc1)n1cc(CN2CCC(O)(c3ccc(Cl)cc3)CC2)nn1)OC1CCCC1` stands 26%; under `Cc1ccc(Cl)cc1N1CCN(Cc2cn([C@@H](Cc3ccccc3)[C@H](Cc3ccccc3)NC(=O)OCC(C)C)nn2)CC1`, 73%; under `O=C(N[C@@H](Cc1ccccc1)[C@H](Cc1ccccc1)n1cc(CN2CCN(c3ccc(Cl)cc3)CC2)nn1)OC1CCCC1`, 77%.
Under `O=C(N[C@@H](Cc1ccccc1)[C@H](Cc1ccccc1)n1cc(CN2CCC(O)(c3ccccc3)CC2)nn1)OC1CCCC1` stands 20%.
`Cc1ccc(Cl)cc1N1CCN(Cc2cn([C@@H](Cc3ccccc3)[C@H](Cc3ccccc3)NC(=O)OCC3CCCC3)nn2)CC1` had an inhibition of 76%.
Under `CCN1CCN(Cc2cn([C@@H](Cc3ccccc3)[C@H](Cc3ccccc3)NC(=O)OC3CCCC3)nn2)CC1` stands 26%.
Next, `Cc1ccc(Cl)cc1N1CCN(Cc2cn([C@@H](Cc3ccccc3)[C@H](Cc3ccccc3)NC(=O)OCC3CC3)nn2)CC1`: 69%; `O=C(N[C@@H](Cc1ccccc1)[C@H](Cc1ccccc1)n1cc(CN2CCN(c3cccc(Cl)c3)CC2)nn1)OC1CCCC1`: 93%; `O=C(N[C@@H](Cc1ccccc1)[C@H](Cc1ccccc1)n1cc(CN2CCN(c3ccc(C(F)(F)F)cc3)CC2)nn1)OC1CCCC1`: 48%.
Under `O=C(N[C@@H](Cc1ccccc1)[C@H](Cc1ccccc1)n1cc(CN2CCN(c3cnccn3)CC2)nn1)OC1CCCC1` stands 14%; under `Cc1ccccc1N1CCN(Cc2cn([C@@H](Cc3ccccc3)[C@H](Cc3ccccc3)NC(=O)OC3CCCC3)nn2)CC1`, 80%; under `O=C(N[C@@H](Cc1ccccc1)[C@H](Cc1ccccc1)n1cc(CN2CCN(c3ccc(Cl)c(Cl)c3)CC2)nn1)OC1CCCC1`, 86%.
Consider `CC(C)(C)OC(=O)N1CCN(Cc2cn([C@@H](Cc3ccccc3)[C@H](Cc3ccccc3)NC(=O)OC3CCCC3)nn2)CC1`, for which the inhibition was 51%.
Next, `O=C(N[C@@H](Cc1ccccc1)[C@H](Cc1ccccc1)n1cc(CN2CCN(c3ccc(F)cc3F)CC2)nn1)OC1CCCC1`: 81%.
`COC(=O)N[C@@H](Cc1ccccc1)[C@H](Cc1ccccc1)n1cc(CN2CCN(c3cc(Cl)ccc3C)CC2)nn1` came in with an inhibition of 25%.
Next, `Cc1ccc(Cl)cc1N1CCN(Cc2cn([C@@H](Cc3ccccc3)[C@H](Cc3ccccc3)NC(=O)OCC3CCCO3)nn2)CC1` (stereo partly specified): 41%.
Next, `Cc1ccc(Cl)cc1N1CCN(Cc2cn([C@@H](Cc3ccccc3)[C@H](Cc3ccccc3)NC(=O)NC3CCCC3)nn2)CC1`: 19%.
Next, `O=C(N[C@@H](Cc1ccccc1)[C@H](Cc1ccccc1)n1cc(CN2CCCC(c3ccccc3)C2)nn1)OC1CCCC1` (stereo partly specified): 28%.
As to `Cc1ccc(Cl)cc1N1CCN(Cc2cn([C@@H](Cc3ccccc3)[C@H](Cc3ccccc3)NC(=O)Nc3ccc(F)cc3)nn2)CC1`, the inhibition was found to be 30%.
Next, `Cc1cccc(N2CCN(Cc3cn([C@@H](Cc4ccccc4)[C@H](Cc4ccccc4)NC(=O)OC4CCCC4)nn3)CC2C)c1` (stereo partly specified): 55%; `O=C(N[C@@H](Cc1ccccc1)[C@H](Cc1ccccc1)n1cc(CN2CCN(C3CCCCC3)CC2)nn1)OC1CCCC1`: 22%.
Under `O=C(N[C@@H](Cc1ccccc1)[C@H](Cc1ccccc1)n1cc(CN2CCN(c3ccccn3)CC2)nn1)OC1CCCC1` stands 36%; under `O=C(N[C@@H](Cc1ccccc1)[C@H](Cc1ccccc1)n1cc(CN2CCC(O)(c3cccc(C(F)(F)F)c3)CC2)nn1)OC1CCCC1`, 34%.
Under `O=C(N[C@@H](Cc1ccccc1)[C@H](Cc1ccccc1)n1cc(CN2CCN(c3ccccc3)CC2)nn1)OC1CCCC1` stands 82%; under `O=C(N[C@@H](Cc1ccccc1)[C@H](Cc1ccccc1)n1cc(CN2CCC3(CC2)C(=O)NCN3c2ccccc2)nn1)OC1CCCC1`, 17%.
Turning to `Cc1ccc(Cl)cc1N1CCN(Cc2cn([C@@H](Cc3ccccc3)[C@H](Cc3ccccc3)NC(=O)C3CCCC3)nn2)CC1`, the inhibition worked out at 28%.
Under `Cc1ccc(Cl)cc1N1CCN(Cc2cn([C@@H](Cc3ccccc3)[C@H](Cc3ccccc3)NC(=O)Oc3ccccc3)nn2)CC1` stands 31%; under `O=C(N[C@@H](Cc1ccccc1)[C@H](Cc1ccccc1)n1cc(CN2CC=C(c3ccc(Cl)cc3)CC2)nn1)OC1CCCC1`, 58%.
As for `O=C(N[C@@H](Cc1ccccc1)[C@H](Cc1ccccc1)n1cc(CN2CCN(c3cc(Cl)cc(Cl)c3)CC2)nn1)OC1CCCC1`, the inhibition stood at 89%.
Next, `Cc1ccc(Cl)cc1N1CCN(Cc2cn([C@@H](Cc3ccccc3)[C@H](Cc3ccccc3)NC(=O)NC(C)C)nn2)CC1`: 19%; `Cc1ccc(Cl)cc1N1CCN(Cc2cn([C@@H](Cc3ccccc3)[C@H](Cc3ccccc3)NC(=O)OCC3CCC3)nn2)CC1`: 75%; `Cc1ccc(Cl)cc1N1CCN(Cc2cn([C@@H](Cc3ccccc3)[C@H](Cc3ccccc3)NC(=O)OCc3ccccc3)nn2)CC1`: 29%.
Next, `O=C(N[C@@H](Cc1ccccc1)[C@H](Cc1ccccc1)n1cc(CN2CCC(O)(c3ccc(Cl)c(C(F)(F)F)c3)CC2)nn1)OC1CCCC1`: 48%.
Next, `Cc1ccc(Cl)cc1N1CCN(Cc2cn([C@@H](Cc3ccccc3)[C@H](Cc3ccccc3)NC(=O)OC3CCCCCC3)nn2)CC1`: 63%.
As for `O=C(N[C@@H](Cc1ccccc1)[C@H](Cc1ccccc1)n1cc(CN2CCN(C(=O)OCc3ccccc3)CC2)nn1)OC1CCCC1`, the inhibition was determined as 35%.
With `Cc1ccc(Cl)cc1N1CCN(Cc2cn([C@@H](Cc3ccccc3)[C@H](Cc3ccccc3)NC(=O)OC3CCC3)nn2)CC1`, the inhibition came out at 75%.
Next, `O=C(N[C@@H](Cc1ccccc1)[C@H](Cc1ccccc1)n1cc(CN2CCN(Cc3ccc4c(c3)OCO4)CC2)nn1)OC1CCCC1`: 29%.
Regarding `O=C(N[C@@H](Cc1ccccc1)[C@H](Cc1ccccc1)n1cc(CN2CCC(c3ccccc3)CC2)nn1)OC1CCCC1`, the inhibition amounted to 67%.
Under `O=C(N[C@@H](Cc1ccccc1)[C@H](Cc1ccccc1)n1cc(CN2CCC(Cc3ccccc3)CC2)nn1)OC1CCCC1` stands 70%; under `O=C(N[C@@H](Cc1ccccc1)[C@H](Cc1ccccc1)n1cc(CN2CCN(c3ncccn3)CC2)nn1)OC1CCCC1`, 25%.
Next, `O=C(N[C@@H](Cc1ccccc1)[C@H](Cc1ccccc1)n1cc(CN2CCN(c3cccc(O)c3)CC2)nn1)OC1CCCC1`: 85%; `CCOC(=O)N1CCN(Cc2cn([C@@H](Cc3ccccc3)[C@H](Cc3ccccc3)NC(=O)OC3CCCC3)nn2)CC1`: 27%; `Cc1ccc(Cl)cc1N1CCN(Cc2cn([C@@H](Cc3ccccc3)[C@H](Cc3ccccc3)NC(=O)OC3CCCCC3)nn2)CC1`: 66%.
